M5 ag: CHRM5 agonism in calcium assay; P08912; CHO-K1 hM5 cells, Fluo-8 calcium fluorescence; 0% DMSO wells, 100% maximal acetylcholine response; activation, % at 3 µM; 0.19% of 360,000 active; AID 624037;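 active means activation above the run's mean over test compounds plus 3 SD, cut at about 23% in these data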;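 further: signal is peak over basal fluorescence ratio across the kinetic read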
Target sequence (P08912 whole entry, looked up): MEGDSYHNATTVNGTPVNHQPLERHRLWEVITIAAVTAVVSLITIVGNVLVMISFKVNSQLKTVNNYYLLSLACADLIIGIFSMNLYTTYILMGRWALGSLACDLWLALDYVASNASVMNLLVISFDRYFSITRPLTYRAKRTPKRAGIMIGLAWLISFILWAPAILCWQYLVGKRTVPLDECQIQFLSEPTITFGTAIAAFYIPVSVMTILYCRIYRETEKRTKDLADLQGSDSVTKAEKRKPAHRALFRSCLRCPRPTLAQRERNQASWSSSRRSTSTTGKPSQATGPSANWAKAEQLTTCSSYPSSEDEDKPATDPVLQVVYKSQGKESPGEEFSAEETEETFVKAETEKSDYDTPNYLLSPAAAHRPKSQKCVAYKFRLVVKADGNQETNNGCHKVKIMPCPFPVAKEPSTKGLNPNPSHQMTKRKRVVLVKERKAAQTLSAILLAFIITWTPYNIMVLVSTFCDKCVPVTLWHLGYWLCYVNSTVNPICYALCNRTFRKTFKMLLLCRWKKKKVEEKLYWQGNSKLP
CHRM5 antagonist: CHRM5 antagonism in calcium assay; P08912; CHO-hM5 cells, Fluo-8 calcium fluorescence, ACh EC80; inhibition, % at 3 µM; 0.59% of 360,000 active;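 active means inhibition above a per-plate cutoff, the mean of that plate's test compounds plus 3 SD, cut at about 27% in these data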
CHRM4 antagonist: blocks acetylcholine activation of human M4 receptor; P08173; CHO-hM4 cells, ACh EC80, Fluo-8 calcium fluorescence; inhibition, % at 3 µM; 0.73% of 360,000 active; AID 624125;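 active means inhibition above its plate's cutoff, the mean inhibition of sample wells plus 3 SD, cut at about 27% in these data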
M4 ag: CHRM4 agonism in calcium assay; P08173; CHO-K1 hM4/Gqi5, Fluo-8 calcium fluorescence; vehicle 0%, full acetylcholine response 100%; activation, % at 3 µM; 0.14% of 360,000 active; AID 624127;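 active means activation above the run mean over all test wells plus 3 SD, cut at about 32% in these data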;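 further: peak over basal fluorescence ratio per well then scaled between controls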
M5 PAM: positive allosteric modulators of human muscarinic M5 receptor; P08912; CHO-K1 hM5, Fluo-8 calcium, ACh EC20 PAM; 0% = ACh EC20, 100% = ACh EC100; activation, % at 3 µM; 0.3% of 360,000 active; AID 624038;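 active means activation above the run cutoff, the mean activation of all test compounds plus 3 SD, cut at about 18% in these data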
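system = human M5 receptor in CHO-K1 cells | reagent = EC20 acetylcholine as agonist stimulus | compound dosing = single-point, 3 µM nominal | incubation = Fluo-8 loading 80 min at 37 °C plus 30 min room temperature | detection = Fluo-8 calcium dye fluorescence, kinetic read | benchmarks = low control EC20 acetylcholine (0%), high control EC100 acetylcholine (100%)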
M4 PAM: positive allosteric modulators of human muscarinic M4 receptor | CHO-K1 hM4/Gqi5, Fluo-8 calcium fluorescence, ACh EC20; 0% = ACh EC20, 100% = maximal ACh | 0.4% of 360,000 active | activation, % at 3 µM | AID 624126;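 active means activation above its plate's cutoff, the mean activation of sample wells plus 3 SD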
Of the large screens only hits and unclear results are named; the others gave an inactive call. Shown are actives, neighbours in structure and some others; about 1.8% of the full set was active somewhere.

CC1(C(=O)NS(=O)(=O)c2cccc(OC(F)F)c2)CCN1C(=O)C/C=C/c1ccccc1 (stereo unspecified)	none
COc1ccc(C2CC(c3ccccc3)=NN2c2ccc(C(N)=O)cc2)cc1 (stereo unspecified)	CHRM5 antagonist 30
CCN1C(=O)[C@H]2[C@@H](c3ccc(-c4ccc(C(C)=O)cc4)c(OC)c3)N[C@@](Cc3ccccc3)(C(=O)OC)[C@H]2C1=O	none
COC(CN(C)C(=O)c1ccc(CS(=O)(=O)c2ccccc2C)o1)OC	none
O=c1c2cccnc2n(-c2ccccc2)n1Cc1c(Cl)cccc1Cl	none
CC(=O)c1ccc(N2CCN(C(=O)c3c(-c4ccccc4Cl)noc3C)CC2)cc1	none
COc1ccc(CN(CC(O)COc2cccc3[nH]cc(C)c23)C(C)(C)C)cc1 (stereo unspecified)	none
O=C(O)C1c2ccccc2C(=O)N(Cc2ccc(F)cc2)C1c1ccncc1 (stereo unspecified)	M5 PAM 27
COc1cccc(/C=N/Nc2nc(Nc3ccccc3)nc(-n3nc(C)cc3C)n2)c1O	M4 ag 43
CN(C)c1ccc(C(=O)N2CCCC(CCC(=O)N3CCN(c4ccccn4)CC3)C2)cc1 (stereo unspecified)	none
N#Cc1c(NC(=O)CSc2nc(N)cc(=O)[nH]2)sc2c1CCCC2	none
COc1cc(NC(=O)c2sc(C)nc2C)c(OC)cc1NC(=O)c1ccccc1	none
CCOC(=O)CN1C(=O)CSc2ccccc21	CHRM4 antagonist 33
Cc1ccc(C)c(OCc2cc(C(=O)N(C)Cc3nccs3)no2)c1	CHRM5 antagonist 28.4
O=C1CCCc2c1nc(-c1ccc(F)cc1)n2O	M5 PAM 20
CC(Cc1ccccn1)NC(=O)c1ccc(OC2CCN(Cc3ccccn3)CC2)cc1 (stereo unspecified)	M4 PAM 18
CCOc1ccc(C(=O)NCCCn2ccnc2)cc1	M5 PAM 18
COc1ccc(-c2ccc(C(=O)Nc3cccc(N(C)C)c3)c3occc23)c(C)c1	none
Nc1c(C(=O)CSc2nccn2-c2ccc(Cl)cc2)c(=O)[nH]c(=O)n1C1CC1	M5 PAM 18
CCOP(=O)(OCC)C(Cc1ccc(OC)c(OC)c1)N=C(c1ccccc1)c1ccccc1 (stereo unspecified)	none
CN(C)c1ccc(/C=N/NC(=S)NCc2ccccc2)cc1	none
O=C(CCCCC(=O)NCc1cccs1)NCc1cccs1	none
CN(C)CC/C=C1\c2ccccc2Sc2cc(F)c(Cl)cc21	CHRM5 antagonist 100, CHRM4 antagonist 99
CN(C)CCNC(=O)c1cccc(S(=O)(=O)Nc2ccc(F)cc2)c1	none
O=C(Nc1ccc(-c2nc3ccccc3s2)c(O)c1)C1=COCCO1	none
COC(=O)c1ccccc1N=C(SC)N(C)C	none
Oc1ccc(Cl)cc1C1=NNC(c2ccc(Cl)cc2)C1 (stereo unspecified)	none
O=C(CCc1nnc2n(Cc3ccc(Cl)cc3)c(=O)c3ccccc3n12)NCCN1CCCC1	none
CCOc1ccc(OCCCC(=O)Nc2cc(Cl)ccc2-n2cncn2)cc1	none
COc1ccccc1N(C)S(=O)(=O)c1ccc(C(=O)N(C)Cc2ccc(Cl)s2)cc1	none
O=C(Nc1ccc(Cl)cc1)Nc1nc(-c2ccccc2O)cs1	CHRM5 antagonist 35.6, CHRM4 antagonist 29.3
CCCNC(=O)C1CC(c2ccccc2C(F)(F)F)=NO1 (stereo unspecified)	none
C/C(=N\OCC(=O)N/N=C/c1ccc(C)cc1O)c1cccs1	M5 PAM 33
O=C(Nc1cccc2ccccc12)c1ccc2sc([C@H]3C[C@H](O)[C@@H](CO)O3)nc2c1	none
COc1ccc(-n2c(C)nn(C)c2=O)cc1	none
COc1ccccc1C(CNc1ncnc2sc(C)c(C)c12)N(C)C (stereo unspecified)	CHRM5 antagonist 57
NCCCCCc1nnc(SCc2ccccc2Cl)o1	CHRM5 antagonist 28
O=[N+]([O-])c1cnc(Sc2ccncn2)s1	CHRM4 antagonist 32
CC(C)C[C@H]1CN=C(Nc2ccccc2)N1CC1CCCCCC1	none
CCC(=O)Nc1cccc(-c2ccc(N3CCC(C)CC3)nn2)c1	M5 PAM 20
CC(C)C(NC(=O)c1ccc(F)cc1)C(=O)N1CCC1 (stereo unspecified)	none
CC(NC(=O)/C(C#N)=C/c1ccc(C(=O)O)cc1)c1ccccc1 (stereo unspecified)	none
COc1ccc(-c2c(C)oc3c(CN4CCOCC4)c(O)ccc3c2=O)cc1OC	none
COC(=O)c1cccc(N2C(=O)C[C@](Sc3ccc(C)cc3)(C(=O)OC)[C@H]2c2ccccc2)c1	CHRM4 antagonist 27
O=C1c2ccccc2C(Nc2ccc(Cl)cn2)N1c1ccccn1 (stereo unspecified)	M4 PAM 18
CN(C)CC/C=C1\c2ccc(F)cc2Sc2cc(F)c(Cl)cc21	CHRM5 antagonist 99, CHRM4 antagonist 99
CCN(CC)S(=O)(=O)c1cccc(NC(=O)CNc2cccc(S(=O)(=O)N3CCCC3)c2)c1	CHRM5 antagonist 38
CCOC(=O)c1ccc2c(c1)n(CC)c(/C=C/N(C)c1ccccc1)[n+]2CC	none
Cc1cc(C)c(C)c(S(=O)(=O)N2CCN(c3ncnc4sc(C)c(C)c34)CC2)c1C	none
O=C(C1CCCO1)N1CCC(O)(c2ccccc2)CC1 (stereo unspecified)	M4 PAM 19.9
Cn1c(SCC(=O)c2cc(Cl)c(Cl)s2)nnc1-c1ccco1	M5 PAM 19
Cc1ccc(/C=N/NC(=O)c2nnn(-c3nonc3N)c2-c2cccs2)cc1	M5 ag 30
O=C(O)CCn1c(-c2ccccn2)nc2ccccc21	none
Cc1ccc(C(=O)NCC(=O)NCC(=O)OCc2ccc(Oc3ccc([N+](=O)[O-])cc3)cc2)cc1	CHRM5 antagonist 31
CCC1(c2ccc(F)cc2)NC(=O)N(CC(=O)c2cc(C)n(C3CC3)c2C)C1=O (stereo unspecified)	M5 ag 25
CCN1CCN(c2ccc(S(=O)(=O)N3CCCCC3)cc2NC(=O)Cc2ccc(Cl)c(Cl)c2)CC1	M5 ag 28, M4 ag 54
CCc1nc2c(OCC(=O)c3ccc(Cl)cc3Cl)cccn2c1N(C)C(=O)COc1ccccc1	none
CC1(C(=O)NCCC#N)CCN1C(=O)Cc1ccc(-c2ccccc2)cc1 (stereo unspecified)	none
O=S1(=O)N[C@H](Cc2ccccc2)COc2cccc(N3CCC[C@H]3CO)c21	none
COc1ccc(/C=C/c2ccc3ccccc3[n+]2C)cc1OC	none
CN(C)c1ccc(C2N3CC4(C)CN2CC(C)(C3)C4O)cc1 (stereo unspecified)	none
N#C/C(=C/c1ccc(N2CCCCC2)o1)C(=O)Nc1ccc2ccccc2c1	M5 ag 456.6, CHRM5 antagonist 90.9, CHRM4 antagonist 84.4, M4 ag 181.3

Assay outcomes: PubChem BioAssay, The Scripps Research Institute Molecular Screening Center
